How the values were obtained:
[1] = tested on: Jurkat; assay: Antiproliferative activity against human Jurkat cells assessed as inhibition of cell viability measured for 48 hrs by microplate reader based CCK-8 assay; type: functional
[2] = tested on: B16-F10; assay: Antiproliferative activity against mouse B16-F10 cells assessed as inhibition of cell viability measured for 48 hrs by microplate reader based MTT assay; type: functional; conditions: B16-F10, 48 h
Procedure, shortened: (§1)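 Cells grown in RPMI-1640 with 10% FBS and seeded at 5000 cells/well. After overnight attachment, compound was added in medium with 0.1% DMSO for 48 h at 37 °C. Read-out was MTT for HCT-116, B16-F10 and A549, and CCK-8 for Jurkat (0.5 mg/mL, 4 h), with absorbance at 570 nm. IC50 from nonlinear regression; at least three independent experiments.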

[3] = tested on: HCT-116; assay: Antiproliferative activity against human HCT-116 cells assessed as inhibition of cell viability measured for 48 hrs by microplate reader based MTT assay; type: functional; conditions: HCT-116, 48 h; procedure, shortened: as §1
[4] = target: Histone deacetylase 1 (Homo sapiens, UniProt Q13547); assay: Inhibition of full length recombinant human HDAC1 (1 to 482 residues) expressed in Baculovirus system using Ac-Leu-Gly-Lys (Ac)-AMC as substrate pretreated for 5 mins followed by substrate addition and measured after 30 mins
Sequence of Histone deacetylase 1 (Q13547 whole entry, the tested form may be a part): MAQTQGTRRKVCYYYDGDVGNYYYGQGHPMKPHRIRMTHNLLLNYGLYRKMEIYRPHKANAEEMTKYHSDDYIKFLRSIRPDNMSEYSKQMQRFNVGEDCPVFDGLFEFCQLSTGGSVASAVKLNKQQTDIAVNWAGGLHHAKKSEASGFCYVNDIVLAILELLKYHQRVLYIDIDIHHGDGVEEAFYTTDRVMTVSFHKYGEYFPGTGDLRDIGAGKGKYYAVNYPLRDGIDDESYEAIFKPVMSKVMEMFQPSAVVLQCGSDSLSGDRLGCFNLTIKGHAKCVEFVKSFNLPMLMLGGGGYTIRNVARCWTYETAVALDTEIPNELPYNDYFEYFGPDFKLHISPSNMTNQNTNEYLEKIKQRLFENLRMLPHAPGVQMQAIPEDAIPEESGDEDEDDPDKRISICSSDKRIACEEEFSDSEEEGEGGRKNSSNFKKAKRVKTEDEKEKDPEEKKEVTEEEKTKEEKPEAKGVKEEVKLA

[5] = target: T1, Histone deacetylase 8 (Homo sapiens, UniProt Q9BY41); assay: Inhibition of full length C-terminal his-tagged human recombinant HDAC8 ([…]) expressed in baculovirus in Sf9 insect cells using Ac-Leu-Gly-Lys (Tfa)-AMC as substrate pretreated for 5 mins followed by substrate addition and measured after 30 mins
T1 sequence (Q9BY41 whole entry): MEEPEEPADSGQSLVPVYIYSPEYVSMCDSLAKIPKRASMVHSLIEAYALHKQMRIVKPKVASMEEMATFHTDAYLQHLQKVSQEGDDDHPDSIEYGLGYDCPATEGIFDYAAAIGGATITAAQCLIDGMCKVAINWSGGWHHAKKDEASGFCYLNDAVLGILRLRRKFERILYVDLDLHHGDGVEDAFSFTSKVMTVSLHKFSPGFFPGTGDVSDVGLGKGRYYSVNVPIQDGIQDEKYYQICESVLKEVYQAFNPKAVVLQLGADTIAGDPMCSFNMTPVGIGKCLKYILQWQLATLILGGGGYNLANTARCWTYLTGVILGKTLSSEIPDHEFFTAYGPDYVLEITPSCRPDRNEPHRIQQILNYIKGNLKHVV

[6] = target: T2, Protein deacetylase HDAC6 (Homo sapiens, UniProt Q9UBN7); assay: Inhibition of full length N-terminal GST-tagged human recombinant HDAC6 (1 to 1215 residues) expressed in Baculovirus infected Sf9 cells using Ac-Leu-Gly-Lys (Ac)-AMC as substrate pretreated for 5 mins followed by substrate addition and measured after 30 mins
T2 sequence (Q9UBN7 whole entry): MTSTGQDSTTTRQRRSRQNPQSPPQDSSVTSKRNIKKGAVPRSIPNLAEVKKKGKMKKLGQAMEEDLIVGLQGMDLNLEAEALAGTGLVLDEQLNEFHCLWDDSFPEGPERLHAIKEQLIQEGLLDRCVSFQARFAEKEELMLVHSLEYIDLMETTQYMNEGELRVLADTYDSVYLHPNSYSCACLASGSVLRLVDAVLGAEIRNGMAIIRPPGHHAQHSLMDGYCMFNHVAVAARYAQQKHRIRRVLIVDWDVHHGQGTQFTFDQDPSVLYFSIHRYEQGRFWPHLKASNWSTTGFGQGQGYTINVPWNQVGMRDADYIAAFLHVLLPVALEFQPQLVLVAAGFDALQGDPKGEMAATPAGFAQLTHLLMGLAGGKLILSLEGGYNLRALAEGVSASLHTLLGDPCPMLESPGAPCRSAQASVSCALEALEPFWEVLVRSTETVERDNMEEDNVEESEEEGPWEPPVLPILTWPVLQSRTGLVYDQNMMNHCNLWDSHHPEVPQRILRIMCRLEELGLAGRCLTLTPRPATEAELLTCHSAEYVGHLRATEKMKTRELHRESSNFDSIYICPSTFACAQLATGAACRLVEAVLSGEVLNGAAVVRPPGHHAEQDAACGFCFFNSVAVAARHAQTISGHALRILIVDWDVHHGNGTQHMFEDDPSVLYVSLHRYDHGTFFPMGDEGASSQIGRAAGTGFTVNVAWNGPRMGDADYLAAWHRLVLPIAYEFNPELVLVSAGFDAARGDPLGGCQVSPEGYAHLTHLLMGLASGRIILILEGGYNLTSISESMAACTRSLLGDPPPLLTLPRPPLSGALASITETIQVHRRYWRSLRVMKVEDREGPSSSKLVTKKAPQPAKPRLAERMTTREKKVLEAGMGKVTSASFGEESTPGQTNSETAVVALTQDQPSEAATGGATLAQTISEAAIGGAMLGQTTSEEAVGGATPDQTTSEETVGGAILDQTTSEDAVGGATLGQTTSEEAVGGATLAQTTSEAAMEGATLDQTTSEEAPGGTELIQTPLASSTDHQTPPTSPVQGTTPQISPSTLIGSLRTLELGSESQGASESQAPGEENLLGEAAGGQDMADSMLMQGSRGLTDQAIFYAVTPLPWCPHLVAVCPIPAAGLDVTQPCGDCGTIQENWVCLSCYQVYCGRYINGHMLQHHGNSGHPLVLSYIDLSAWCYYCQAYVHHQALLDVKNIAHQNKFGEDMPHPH
Procedure, shortened: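 HDAC6 at 15 ng/well in Tris buffer pH 8.0 with MgCl2, BSA, NaCl and KCl. Ten 3-fold dilutions preincubated 5 min at room temperature, then 10 μM Ac-Leu-Gly-Lys(Ac)-AMC for 30 min at 37 °C. IC50 by normalized dose–response nonlinear fit; performed at least three times.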

[7] = target: Histone deacetylase 3 (Homo sapiens, UniProt O15379); assay: Inhibition of recombinant HDAC3 (unknown origin) using Ac-Leu-Gly-Lys (Ac)-AMC as substrate pretreated for 5 mins followed by substrate addition and measured after 30 mins
Sequence of Histone deacetylase 3 (O15379 whole entry): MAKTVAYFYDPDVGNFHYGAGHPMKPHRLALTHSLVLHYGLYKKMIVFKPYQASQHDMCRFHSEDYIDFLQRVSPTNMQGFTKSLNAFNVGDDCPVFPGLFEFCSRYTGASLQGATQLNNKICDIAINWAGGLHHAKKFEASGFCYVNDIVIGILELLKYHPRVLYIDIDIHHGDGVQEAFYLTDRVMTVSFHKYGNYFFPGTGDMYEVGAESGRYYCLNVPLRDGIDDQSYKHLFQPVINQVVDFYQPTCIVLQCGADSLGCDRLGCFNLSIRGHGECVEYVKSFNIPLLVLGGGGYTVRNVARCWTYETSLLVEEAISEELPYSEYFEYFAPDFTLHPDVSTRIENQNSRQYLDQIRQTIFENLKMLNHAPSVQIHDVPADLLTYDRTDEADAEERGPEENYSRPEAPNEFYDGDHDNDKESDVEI

[8] = tested on: A549; assay: Antiproliferative activity against human A549 cells assessed as inhibition of cell viability measured for 48 hrs by microplate reader based CCK-8 assay; type: functional; conditions: A549, 48 h
[9] = target: T3, Protein deacetylase HDAC6 (Homo sapiens) (UniProt Q9UBN7); assay: Inhibition of recombinant HDAC6 (unknown origin) at 1 uM relative to control
T3 sequence (whole entry): T2 sequence (Q9UBN7 whole entry)
Procedure, shortened: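 Single-point test at 1 μM against recombinant HDAC6 (15 ng/well) in 25 mM Tris pH 8.0, 1 mM MgCl₂, 0.1 mg/mL BSA, 137 mM NaCl, 2.7 mM KCl. Compound preincubated 5 min at room temperature, then Ac-Leu-Gly-Lys(Ac)-AMC 10 μM, 30 min at 37 °C. Trypsin/TSA developer 30 min. Fluorescence read at ex 350−360/em 450−460 nm.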

[10] = target: Tubulin (Sus scrofa) (UniProt P02554+P02550); assay: Inhibition of pig brain tubulin polymerization at 10 uM measured after 20 mins by spectrometric method relative to control
Sequence of Tubulin (Sus scrofa) (P02550 whole entry, looked up): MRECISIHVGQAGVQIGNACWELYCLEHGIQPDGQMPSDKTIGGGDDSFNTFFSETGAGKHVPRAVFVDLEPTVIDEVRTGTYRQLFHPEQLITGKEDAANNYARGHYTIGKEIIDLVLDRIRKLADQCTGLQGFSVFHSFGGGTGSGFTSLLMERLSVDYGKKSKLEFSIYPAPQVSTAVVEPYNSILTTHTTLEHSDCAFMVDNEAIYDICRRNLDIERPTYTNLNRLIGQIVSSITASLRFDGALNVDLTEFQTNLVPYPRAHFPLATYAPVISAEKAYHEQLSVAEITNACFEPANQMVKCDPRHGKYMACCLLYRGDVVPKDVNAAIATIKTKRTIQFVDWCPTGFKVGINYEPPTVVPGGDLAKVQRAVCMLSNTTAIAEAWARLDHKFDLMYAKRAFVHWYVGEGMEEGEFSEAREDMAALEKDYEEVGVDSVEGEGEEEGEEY
Sequence of Tubulin (Sus scrofa) (P02554 whole entry, looked up): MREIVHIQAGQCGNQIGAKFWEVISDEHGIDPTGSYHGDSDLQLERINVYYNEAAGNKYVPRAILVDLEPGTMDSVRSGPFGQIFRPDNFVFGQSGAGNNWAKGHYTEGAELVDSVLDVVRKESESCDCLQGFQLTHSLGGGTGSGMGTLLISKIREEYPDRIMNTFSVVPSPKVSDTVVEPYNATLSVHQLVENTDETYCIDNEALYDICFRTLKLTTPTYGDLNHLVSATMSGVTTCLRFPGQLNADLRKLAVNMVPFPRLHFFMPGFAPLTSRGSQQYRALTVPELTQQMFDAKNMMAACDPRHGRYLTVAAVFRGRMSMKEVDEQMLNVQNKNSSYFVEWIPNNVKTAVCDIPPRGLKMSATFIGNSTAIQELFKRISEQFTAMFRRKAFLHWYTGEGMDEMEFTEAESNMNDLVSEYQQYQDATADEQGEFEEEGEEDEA
Procedure, shortened: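 Pig brain tubulin was purified by three assembly/disassembly cycles and then phosphocellulose chromatography. Compound at 10 μM in PEM buffer with 1 mM GTP and 5% glycerol at 37 °C. Polymerization followed at 340 nm; inhibition taken at 20 min versus vehicle control.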

[11] = Antiproliferative activity against human YCC-11 cells assessed as inhibition of cell viability; type: functional, cell-based
[12] = Antiproliferative activity against human YCC3/7 cells assessed as inhibition of cell viability; type: functional, cell-based

| Compound | IC50 [1] | IC50 [2] | IC50 [3] | IC50 [4] | IC50 [5] | IC50 [6] | IC50 [7] | IC50 [8] | inhibition [9] | inhibition [10] | IC50 [11] | IC50 [12] |
| --- | --- | --- | --- | --- | --- | --- | --- | --- | --- | --- | --- | --- |
| COc1cc(C(=O)c2csc(-c3ccc(NC(=O)c4ccc(C(=O)Nc5ccccc5N)cc4)cc3)n2)cc(OC)c1OC | 520 nM | 4320 nM | 1420 nM | 10500 nM | 2080 nM | 36300 nM | 3460 nM | 6580 nM | – | – | – | – |
| COc1cc(C(=O)c2csc(-c3ccc(OCc4ccc(C(=O)NO)cc4)cc3)n2)cc(OC)c1OC | 380 nM | 2770 nM | 2550 nM | 7190 nM | 7980 nM | 1980 nM | 12600 nM | 10000 nM | > 50% | – | – | – |
| COc1cc(C(=O)c2csc(-c3ccc(NC(=O)CCC(=O)NO)cc3)n2)cc(OC)c1OC | 420 nM | 920 nM | 2510 nM | 7360 nM | 5140 nM | 1860 nM | 12300 nM | 5830 nM | > 50% | – | – | – |
| COc1cc(C(=O)c2csc(-c3ccc(NC(=O)CC(=O)Nc4ccccc4N)cc3)n2)cc(OC)c1OC | 60 nM | > 10000 nM | 1010 nM | 4070 nM | 12000 nM | 21100 nM | 360 nM | > 10000 nM | – | 65% | – | – |
| COc1cc(C(=O)c2csc(-c3ccc(NC(=O)CCCCC(=O)Nc4ccccc4N)cc3)n2)cc(OC)c1OC | 20 nM | 830 nM | 440 nM | 8120 nM | 8740 nM | 36400 nM | 180 nM | 1540 nM | – | 28% | – | – |
| COc1cc(C(=O)c2csc(-c3ccc(NC(=O)/C=C/C(=O)NO)cc3)n2)cc(OC)c1OC | 500 nM | 1480 nM | 2820 nM | 17500 nM | 3900 nM | 1050 nM | 13000 nM | > 10000 nM | > 50% | – | – | – |
| COc1cc(C(=O)c2csc(-c3ccc(NC(=O)CCCCCC(=O)NO)cc3)n2)cc(OC)c1OC | 150 nM | > 10000 nM | 1900 nM | 19100 nM | 4170 nM | 1940 nM | 12200 nM | > 10000 nM | > 50% | – | – | – |
| COc1cc(C(=O)c2csc(-c3ccc(NC(=O)CCCCCC(=O)Nc4ccccc4N)cc3)n2)cc(OC)c1OC | 20 nM | > 10000 nM | 670 nM | 8530 nM | 8500 nM | 27300 nM | 390 nM | 2360 nM | – | 24% | – | – |
| COc1cc(C(=O)c2csc(-c3ccc(C#CCCC(=O)Nc4ccccc4N)cc3)n2)cc(OC)c1OC | 260 nM | > 10000 nM | 2110 nM | 9770 nM | 6550 nM | 20200 nM | 1980 nM | > 10000 nM | – | – | – | – |
| COc1cc(C(=O)c2csc(-c3ccc(NCC(=O)Nc4ccccc4N)cc3)n2)cc(OC)c1OC | 60 nM | 2350 nM | 1640 nM | 9800 nM | 9110 nM | 27100 nM | 1760 nM | 2200 nM | – | – | – | – |
| COc1cc(C(=O)c2csc(-c3ccc(NC(=O)CCCC(=O)NO)cc3)n2)cc(OC)c1OC | 40 nM | 750 nM | 150 nM | 10100 nM | 6320 nM | 1730 nM | 13600 nM | > 10000 nM | > 50% | – | – | – |
| COc1cc(C(=O)c2csc(-c3ccc(NC(=O)CCCCC(=O)NO)cc3)n2)cc(OC)c1OC | 60 nM | > 10000 nM | 770 nM | 16600 nM | 3280 nM | 2550 nM | 13100 nM | > 10000 nM | > 50% | – | – | – |
| COc1cc(C(=O)c2csc(-c3ccc(OCc4ccc(/C=C/C(=O)NO)cc4)cc3)n2)cc(OC)c1OC | 480 nM | 2210 nM | 2780 nM | 6860 nM | 7100 nM | 2070 nM | 8860 nM | > 10000 nM | > 50% | – | – | – |
| COc1cc(C(=O)c2csc(-c3ccc(NC(=O)CCCCCCC(=O)Nc4ccccc4N)cc3)n2)cc(OC)c1OC | 30 nM | 910 nM | 360 nM | 9880 nM | 10200 nM | 29200 nM | 1730 nM | 2100 nM | – | – | 3680 nM | 5310 nM |
| COc1cc(C(=O)c2csc(-c3ccc(NCCC(=O)Nc4ccccc4N)cc3)n2)cc(OC)c1OC | 30 nM | 670 nM | 600 nM | 10700 nM | 8280 nM | 23800 nM | 380 nM | > 10000 nM | – | 19% | – | – |
| COc1cc(C(=O)c2csc(-c3ccc(OCCCCCCC(=O)Nc4ccccc4N)cc3)n2)cc(OC)c1OC | 700 nM | 1890 nM | 1910 nM | 7490 nM | 7490 nM | 27100 nM | 470 nM | 2440 nM | – | 18% | – | – |
| COc1cc(C(=O)c2csc(-c3ccc(/C=C/C(=O)Nc4ccccc4N)cc3)n2)cc(OC)c1OC | 10 nM | 810 nM | 790 nM | 11000 nM | 3110 nM | 22500 nM | 170 nM | > 10000 nM | – | 30% | – | – |

Source: ChEMBL document CHEMBL5096187, “Efficient Synthesis and Bioevaluation of Novel Dual Tubulin/Histone Deacetylase 3 Inhibitors as Potential Anticancer Agents” (J Med Chem, 2021)
